Data from ChEMBL document CHEMBL1649258, “Combined inactivation of lon and ycgE decreases multidrug susceptibility by reducing the amount of OmpF porin in Escherichia coli” (2009).
Values after ≈ are worked out from the molar mass of the structure shown.

Columns and labels:
Type in all cases: functional
Escherichia coli [1] = assay: Antibacterial activity against ompF-deficient Escherichia coli AG100 harboring IS186 insertion in lon3 gene and Tn5 insertion in ycgE gene at 26 degC by Etest method
Escherichia coli [2] = assay: Antibacterial activity against ompF-deficient Escherichia coli AG100 harboring IS186 insertion in lon3 gene and Tn5 insertion in ycgE gene at 37 degC by Etest method
Escherichia coli [3] = assay: Antibacterial activity against ompF-deficient Escherichia coli AG100 at 26 degC by Etest method
Escherichia coli [4] = assay: Antibacterial activity against ompF-deficient Escherichia coli AG100 at 37 degC by Etest method
Escherichia coli [5] = assay: Antibacterial activity against wild-type Escherichia coli AG100 harboring marR mutant gene at 26 degC by Etest method
Escherichia coli [6] = assay: Antibacterial activity against wild-type Escherichia coli AG100 harboring marR mutant gene at 37 degC by Etest method
Escherichia coli [7] = assay: Antibacterial activity against wild-type Escherichia coli AG100 harboring IS186 insertion in lon3 gene and Tn5 insertion in ycgE gene at 26 degC by Etest method
Escherichia coli [8] = assay: Antibacterial activity against wild-type Escherichia coli AG100 harboring IS186 insertion in lon3 gene and Tn5 insertion in ycgE gene at 37 degC by Etest method
Escherichia coli [9] = assay: Antibacterial activity against wild-type Escherichia coli AG100 harboring Tn5 insertion in ycgE gene at 37 degC by Etest method
Escherichia coli [10] = assay: Antibacterial activity against wild-type Escherichia coli AG100 harboring Tn5 insertion in ycgE gene at 26 degC by Etest method
Escherichia coli [11] = assay: Antibacterial activity against wild-type Escherichia coli AG100 harboring IS186 insertion in lon3 gene at 26 degC by Etest method
Escherichia coli [12] = assay: Antibacterial activity against wild-type Escherichia coli AG100 harboring IS186 insertion in lon3 gene at 37 degC by Etest method
Escherichia coli [13] = assay: Antibacterial activity against wild-type Escherichia coli AG100 at 26 degC by Etest method
Escherichia coli [14] = assay: Antibacterial activity against wild-type Escherichia coli AG100 at 37 degC by Etest method
Escherichia coli [15] = assay: Antibacterial activity against wild-type Escherichia coli AG100 harboring IS186 insertion in lon3 gene, Tn5 insertion in ycgE gene, plasmid pET21b carrying ompF gene and pACT7SP at 26 degC by Etest method
How it was run: (§1)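 MIC by Etest on LB agar at 26°C for the lon ycgE strain with pACT7Sp plus pET21b or pET21b-ompF; plates contained 100 μg/ml ampicillin, 50 μg/ml spectinomycin and 0.1 mM IPTG to induce OmpF; averages of at least four measurements.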

Escherichia coli [16] = assay: Antibacterial activity against wild-type Escherichia coli AG100 harboring IS186 insertion in lon3 gene, Tn5 insertion in ycgE gene, plasmid pET21b and pACT7SP at 26 degC by Etest method; how it was run: as §1
Escherichia coli [17] = assay: Antibacterial activity against wild-type Escherichia coli AG100 harboring IS186 insertion in lon3 gene, Tn5 insertion in ycgE gene and plasmid pMPM carrying ompF gene at 26 degC by Etest method
Escherichia coli [18] = assay: Antibacterial activity against wild-type Escherichia coli AG100 harboring IS186 insertion in lon3 gene, Tn5 insertion in ycgE gene and plasmid pMPM at 26 degC by Etest method

Structure (SMILES)	MIC (Escherichia coli [1]) [µg/mL]	MIC (Escherichia coli [2]) [µg/mL]	MIC (Escherichia coli [3]) [µg/mL]	MIC (Escherichia coli [4]) [µg/mL]	MIC (Escherichia coli [5]) [µg/mL]	MIC (Escherichia coli [6]) [µg/mL]	MIC (Escherichia coli [7]) [µg/mL]	MIC (Escherichia coli [8]) [µg/mL]	MIC (Escherichia coli [9]) [µg/mL]	MIC (Escherichia coli [10]) [µg/mL]	MIC (Escherichia coli [11]) [µg/mL]	MIC (Escherichia coli [12]) [µg/mL]	MIC (Escherichia coli [13]) [µg/mL]	MIC (Escherichia coli [14]) [µg/mL]	MIC (Escherichia coli [15]) [µg/mL]	MIC (Escherichia coli [16]) [µg/mL]	MIC (Escherichia coli [17]) [µg/mL]	MIC (Escherichia coli [18]) [µg/mL]
CN(C)[C@@H]1C(O)=C(C(N)=O)C(=O)[C@@]2(O)C(O)=C3C(=O)c4c(O)cccc4[C@@](C)(O)[C@H]3C[C@@H]12 [TETRACYCLINE]	2 (≈ 4.5 µM)	2 (≈ 4.5 µM)	2 (≈ 4.5 µM)	1.83 (≈ 4.12 µM)	6 (≈ 13.5 µM)	4 (≈ 9 µM)	2 (≈ 4.5 µM)	2 (≈ 4.5 µM)	1 (≈ 2.25 µM)	0.5 (≈ 1.13 µM)	0.5 (≈ 1.13 µM)	1 (≈ 2.25 µM)	0.5 (≈ 1.13 µM)	1 (≈ 2.25 µM)	–	–	–	–
C[C@H]1c2cccc(O)c2C(=O)C2=C(O)[C@]3(O)C(=O)C(C(N)=O)=C(O)[C@@H](N(C)C)[C@@H]3[C@@H](O)[C@@H]21.O [DOXYCYCLINE]	2	2	2	2	3.7	3.3	2	2	1.17	0.83	0.75	1.17	0.5	1	0.75	2	–	–
CC(=O)OCC1=C(C(=O)O)N2C(=O)[C@@H](NC(=O)Cc3cccs3)[C@H]2SC1 [CEPHALOTHIN]	6.7 (≈ 16.9 µM)	4.7 (≈ 11.9 µM)	4.7 (≈ 11.9 µM)	4.7 (≈ 11.9 µM)	10.7 (≈ 27 µM)	9.3 (≈ 23.5 µM)	6 (≈ 15.1 µM)	4.7 (≈ 11.9 µM)	2.3 (≈ 5.8 µM)	1.3 (≈ 3.28 µM)	1.2 (≈ 3.03 µM)	2 (≈ 5.04 µM)	1 (≈ 2.52 µM)	2 (≈ 5.04 µM)	–	–	2 (≈ 5.04 µM)	5.3 (≈ 13.4 µM)
O=C(N[C@H](CO)[C@H](O)c1ccc([N+](=O)[O-])cc1)C(Cl)Cl [CHLORAMPHENICOL]	13.3 (≈ 41.2 µM)	10.7 (≈ 33.1 µM)	6 (≈ 18.6 µM)	6.7 (≈ 20.7 µM)	24 (≈ 74.3 µM)	21 (≈ 65 µM)	12 (≈ 37.1 µM)	9.3 (≈ 28.8 µM)	4 (≈ 12.4 µM)	4 (≈ 12.4 µM)	4 (≈ 12.4 µM)	4 (≈ 12.4 µM)	4 (≈ 12.4 µM)	4 (≈ 12.4 µM)	–	–	–	–
CO[C@@]1(NC(=O)Cc2cccs2)C(=O)N2C(C(=O)O)=C(COC(N)=O)CS[C@@H]21 [CEFOXITIN]	4.7 (≈ 11 µM)	3 (≈ 7.02 µM)	3 (≈ 7.02 µM)	3 (≈ 7.02 µM)	7.3 (≈ 17.1 µM)	6 (≈ 14 µM)	4 (≈ 9.36 µM)	4 (≈ 9.36 µM)	1.7 (≈ 3.98 µM)	0.92 (≈ 2.15 µM)	0.92 (≈ 2.15 µM)	1.7 (≈ 3.98 µM)	0.75 (≈ 1.75 µM)	1.5 (≈ 3.51 µM)	–	–	1 (≈ 2.34 µM)	6 (≈ 14 µM)
CC1(C)S[C@@H]2[C@H](NC(=O)[C@H](N)c3ccccc3)C(=O)N2[C@H]1C(=O)O [AMPICILLIN]	2.3 (≈ 6.58 µM)	2.2 (≈ 6.3 µM)	1.5 (≈ 4.29 µM)	1.83 (≈ 5.24 µM)	4 (≈ 11.4 µM)	3 (≈ 8.59 µM)	1.8 (≈ 5.15 µM)	1.7 (≈ 4.87 µM)	1 (≈ 2.86 µM)	0.75 (≈ 2.15 µM)	0.83 (≈ 2.38 µM)	1 (≈ 2.86 µM)	0.75 (≈ 2.15 µM)	1 (≈ 2.86 µM)	–	–	1.5 (≈ 4.29 µM)	2.3 (≈ 6.58 µM)
CCn1cc(C(=O)O)c(=O)c2ccc(C)nc21 [NALIDIXIC ACID]	3.3 (≈ 14.2 µM)	4 (≈ 17.2 µM)	3.3 (≈ 14.2 µM)	4 (≈ 17.2 µM)	6.7 (≈ 28.8 µM)	10.7 (≈ 46.1 µM)	3.3 (≈ 14.2 µM)	4 (≈ 17.2 µM)	4 (≈ 17.2 µM)	3.7 (≈ 15.9 µM)	3.7 (≈ 15.9 µM)	4 (≈ 17.2 µM)	4 (≈ 17.2 µM)	4 (≈ 17.2 µM)	3 (≈ 12.9 µM)	3 (≈ 12.9 µM)	3 (≈ 12.9 µM)	3 (≈ 12.9 µM)
